# Source: PubChem
# These entries were drawn from the full list.
# PGC1a Ac signal – raises PGC1a acetylation signal in U2OS cells | AID 651723 | activation, % at 15.6 µM | U2OS PGC1a acetylation AlphaScreen, overnight | hit rate 0.21% among 350,000;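 active = every replicate reaching activation of at least 50%, whatever the mean replicate activation; inconclusive = replicates that disagree or another doubt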;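 also: hits raise the AlphaScreen acetylation signal above neutral controls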
#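 System: flag-PGC1a/GCN5 U2OS cells / Input: 7000 cells/well / Compound: single test concentration per compound / Incubation: overnight compound treatment, 37 °C / Technique: AlphaScreen on lysates with anti-acetyl-lysine antibody, acceptor and donor beads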
# G6PC hep suppr – PGC-1a acetylation activators affecting G6PC expression in hepatocytes. shares compounds with PGC1a Ac signal. primary mouse hepatocytes, G6PC mRNA qPCR, forskolin. G6PC suppression (normalized activity, % of positive control; higher = more suppression), % at 26 µM. 240 tested, under 10 active;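 active = dose curves showing G6PC suppression whose half-maximal dose is at most twice the top valid dose; inconclusive = flat curves with moderate negative activity, or unreliable fits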;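 also: G6PC expression relative to GAPDH housekeeping gene as delta delta Ct; 0% = median of neutral control wells and 100% = median of positive control wells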
# PCK1 hep suppr – PGC-1a acetylation activators affecting PCK1 expression in hepatocytes. shares compounds with PGC1a Ac signal. primary mouse hepatocytes, PCK1 mRNA qPCR, forskolin-stimulated. PCK1 expression decrease, unspecified at 26 µM. 230 tested, under 10 active;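 active = compounds lowering PCK1 expression whose fitted half-maximal concentration is at most twice the top tested dose; inconclusive = flat fit with moderate opposite-direction effect, or poor fit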;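 also: values are delta delta Ct of PCK1 relative to GAPDH; higher delta delta Ct means lower PCK1 expression so positive values indicate hits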
# Hep PGC-1a down – hepatocyte PGC-1a expression change via PGC-1a acetylation activation; shares compounds with PGC1a Ac signal; 240 tested, under 10 active; AID 743467; max activity (PGC-1a expression decrease), %; primary mouse hepatocytes, PGC-1a mRNA qPCR, forskolin; top dose 26 µM;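 active = compound lowering PGC-1a expression with fitted half-maximal concentration at most twice its top tested dose; inconclusive = flat curve with moderate opposite-direction effect, or poor fit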;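 also: 0% = neutral control wells median and 100% = positive control wells median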
# Numbers without * were called inactive; i = inactive; ? = inconclusive; / = no result given; [ ] = another dose, or the depositor's remark.
SMILES,PGC1a Ac signal,G6PC hep suppr,PCK1 hep suppr,Hep PGC-1a down
CO[C@H]1CN(C)C(=O)c2ccc(NC(=O)Nc3ccccc3F)cc2OC[C@@H](C)NC[C@@H]1C,-49,/,/,/
C[C@H]1CN([C@@H](C)CO)C(=O)Cc2cc(NS(=O)(=O)c3ccc(F)cc3)ccc2O[C@@H]1CN(C)C(=O)Nc1ccc2c(c1)OCO2,-55,/,/,/
Cc1cc(C)c(C(=O)/C=C/c2ccc(C(C)C)cc2)c(=O)[nH]1,-64,/,/,/
COc1ccc(C#Cc2c(-c3ccccc3)n(-c3ccccc3)c3ccc(CO)cc23)cc1,71*,/,/,/
C[C@@H]1CN([C@H](C)CO)C(=O)Cc2cc(NC(=O)Nc3ccccc3)ccc2O[C@H]1CN(C)Cc1ccccc1,-61,/,/,/
CCNC(=S)NNC(=O)c1csc2ccccc12,-59,/,/,/
Cc1ccc(NC(=O)c2c(C(F)(F)F)nn(C)c2SCc2ccc(Cl)cc2)cc1C,?,14[8 µM],249,139
Cc1ccc(C)c(NC(=S)Nc2cccc3cnccc23)c1,-51,/,/,/
CCC(CC)C(=O)c1c[nH]c(C(=O)NCc2ccccc2)c1,?,-46,-8.8,37
Nc1cc2ccncc2c2ccccc12,-42,/,/,/
Cc1noc(C)c1NC(=O)N(C)C[C@@H]1Oc2ccc(NS(=O)(=O)c3cn(C)cn3)cc2C(=O)N([C@@H](C)CO)C[C@@H]1C,-46,/,/,/
O=C(CC(CC(=O)c1ccc(Br)cc1)c1cccnc1)c1ccc(Br)cc1,-50,/,/,/
CN(C)CCCNc1cc(-c2ccccc2)nc2cc(-c3cccc(F)c3)nn12,?,i,?,?
O=C(N[C@@H]1CC[C@@H](CCNS(=O)(=O)c2ccccc2Cl)O[C@@H]1CO)c1ccc(F)cc1,-48,/,/,/
NS(=O)(=O)c1ccc(-c2ccc(/C=C3\C(=O)Nc4cc(Cl)ccc43)o2)cc1,-49,/,/,/
C[C@@H]1CN([C@@H](C)CO)C(=O)CCCn2cc(nn2)CO[C@H]1CN(C)Cc1ccncc1,-51,/,/,/
C[C@@H]1CN([C@H](C)CO)C(=O)c2cc(-c3ccccc3)cnc2O[C@@H]1CN(C)C(=O)Cc1ccccc1,-42,/,/,/
O=C(c1ccc(F)cc1)N1CC(=O)N2[C@H](CO)[C@@H](c3ccc(C#CCC4CCCC4)cc3)[C@@H]2C1,-49,/,/,/
Cn1ncc2c(O/N=C(\N)c3ccc(C(F)(F)F)cc3)ncnc21,-44,/,/,/
Cc1cc(C(F)(F)F)n(-c2nc(C(=O)NNS(=O)(=O)c3ccccc3[N+](=O)[O-])cs2)n1,-110,/,/,/
O=[N+]([O-])c1ccc(N2CCN(C(=S)NCc3ccc(Cl)cc3)CC2)cc1,81*,/,/,/
CC(C)NC(=O)N(C)C[C@H]1OCCCC[C@@H](C)Oc2ccc(NC(=O)Nc3ccc(C(F)(F)F)cc3)cc2C(=O)N([C@H](C)CO)C[C@@H]1C,-50,/,/,/
O=C(NC1CCCCC1)c1cccnc1C(=O)O,-51,40,13,69
N#CC(C#N)=c1ccc2c(c1)NC1(CCCCC1)N=2,162*,/,/,/
COc1ccc(N=C2SCC(c3ccc(C)cc3)=NN2CCO)cc1,-78,/,/,/
SMILES,PGC1a Ac signal,G6PC hep suppr,PCK1 hep suppr,Hep PGC-1a down
CC1CCCC=CC2CC(OC(=O)CN(C)C)CC2C(O)C=CC(=O)O1 (centres undefined),-67,/,/,/
CC(c1n[nH]c(=S)n1Cc1ccccc1)N(C)C (centres undefined),-50,/,/,/
Cc1ccc(Nc2nnc(C)c3ccccc23)c(C)c1,?,-20,-29,88
O=C(CNC(=O)C1CCCCC1)OCC(=O)c1ccc(Cl)s1,-45,/,/,/
CCNC(=S)N1C2CCC1CC(NC(=O)NC1CCCCC1)C2 (centres undefined),-48,/,/,/
Cc1cc(C2=NNC(=NCCc3ccccc3)SC2)c(C)n1-c1c(C)n(C)n(-c2ccccc2)c1=O,-63,/,/,/
CC(C)CCC1=NN(C(=O)c2ccco2)C(O)(C(F)(F)F)C1 (centres undefined),-44,/,/,/
COc1cccc(NC(=O)CN(C)C(=O)CNC(=O)c2ccccc2F)c1,-45,/,/,/
Cn1c(CN2CCCC2)nc2cc(NC(=O)COc3ccc(Cl)cc3)ccc21,-52,/,/,/
C[C@@H]1CCCCO[C@H](CN(C)Cc2ccc(Cl)c(Cl)c2)[C@H](C)CN([C@@H](C)CO)C(=O)c2cc(NC(=O)Nc3ccc(F)cc3)ccc2O1,-43,/,/,/
COc1ccc2c3c(n(C)c2c1)[C@H](CO)NCC31CCN(Cc2cc(-c3ccccc3)on2)CC1,-69,/,/,/
CCCCCCC[C@@H](C/C=C/CCC(=O)O)OC,-45,/,/,/
Cc1c(NC(=O)COC(=O)c2ccccc2O)c(=O)n(-c2ccccc2)n1C,-57,/,/,/
O=C(Nc1cccc2c1CCCC2)c1ccccc1Br,-50,/,/,/
COC(=O)c1[nH]c2ccc(F)cc2c1NS(=O)(=O)c1ccc(OC)cc1OC,-43,/,/,/
CCCc1cc(=O)oc2cc(C)cc(O)c12,-43,/,/,/
C#CCN(C[C@@H]1[C@@H](OC(=O)NCC2CCCCC2)[C@@H](OC(=O)NCC2CCCCC2)Cn2c(=O)ccc(=O)n21)S(=O)(=O)c1ccc(C)cc1,-91,/,/,/
COc1ccc(C(C)(O)c2nc(-c3ccc(S(C)(=O)=O)cc3)cs2)cc1 (centres undefined),?,-43,16,49
COc1ccc(-c2cc(C(=O)N/N=C/c3cc(OC)c(OC)cc3OC)c3ccccc3n2)cc1,-45,/,/,/
O=C(C[C@H]1CC[C@H](NC(=O)C2CCC2)[C@@H](CO)O1)NCC1CC1,-57,/,/,/
Cc1ccc(S(=O)(=O)C(C#N)c2nc3ccccc3nc2N2CCCC2)cc1 (centres undefined),-50,/,/,/
COc1cc(CN2CCC(C(=O)NCCC(C)C)CC2)ccc1OCc1ccccc1,?,909,178,56
Cc1noc(C)c1S(=O)(=O)Nc1cccc2c1O[C@@H](CN(C)Cc1ccncc1)[C@@H](C)CN([C@@H](C)CO)C2=O,-51,/,/,/
CC(NCc1cccs1)C(=O)NC1CCCCC1 (centres undefined),-45,/,/,/
CCC(=O)NC1(Cc2ccc(O)cc2)CCCCC1,-44,/,/,/
SMILES,PGC1a Ac signal,G6PC hep suppr,PCK1 hep suppr,Hep PGC-1a down
CCCC[C@@]1(C2CCCC2)Cc2cc(OCC(=O)O)c(Cl)c(Cl)c2C1=O,-95,/,/,/
COc1ccc(C(=O)Nc2ccc3c4c(cccc24)CC3)cc1,-86,/,/,/
Cc1ccc(-n2nc3ccc(N)cc3n2)cc1,-52,/,/,/
CCN(CC)CC#CCOC(c1ccccc1)c1ccccc1,-44,/,/,/
CCn1nc(C)c(CN2CCc3c([nH]c4ccccc34)C2C(C)(C)C)c1C (centres undefined),150*,-24,?,51
CC(C)NC(=O)NCC[C@H]1CC[C@H](NC(=O)c2ccc(F)cc2)[C@H](CO)O1,-55,/,/,/
CC1=C(C(=O)OCc2ccc3c(c2)OCO3)C(c2ccccc2)NC(=O)N1 (centres undefined),-56,/,/,/
